Active and inactive are the calls of the source. No cut-off for these calls is given here.
These molecules were tested against Tyrosine-protein kinase ABL1 (Homo sapiens, UniProt P00519) (assay: Inhibition of ABL (unknown origin) after 30 mins by fluorescence assay). Settings: not given.
Chain of Tyrosine-protein kinase ABL1 (P00519 whole entry): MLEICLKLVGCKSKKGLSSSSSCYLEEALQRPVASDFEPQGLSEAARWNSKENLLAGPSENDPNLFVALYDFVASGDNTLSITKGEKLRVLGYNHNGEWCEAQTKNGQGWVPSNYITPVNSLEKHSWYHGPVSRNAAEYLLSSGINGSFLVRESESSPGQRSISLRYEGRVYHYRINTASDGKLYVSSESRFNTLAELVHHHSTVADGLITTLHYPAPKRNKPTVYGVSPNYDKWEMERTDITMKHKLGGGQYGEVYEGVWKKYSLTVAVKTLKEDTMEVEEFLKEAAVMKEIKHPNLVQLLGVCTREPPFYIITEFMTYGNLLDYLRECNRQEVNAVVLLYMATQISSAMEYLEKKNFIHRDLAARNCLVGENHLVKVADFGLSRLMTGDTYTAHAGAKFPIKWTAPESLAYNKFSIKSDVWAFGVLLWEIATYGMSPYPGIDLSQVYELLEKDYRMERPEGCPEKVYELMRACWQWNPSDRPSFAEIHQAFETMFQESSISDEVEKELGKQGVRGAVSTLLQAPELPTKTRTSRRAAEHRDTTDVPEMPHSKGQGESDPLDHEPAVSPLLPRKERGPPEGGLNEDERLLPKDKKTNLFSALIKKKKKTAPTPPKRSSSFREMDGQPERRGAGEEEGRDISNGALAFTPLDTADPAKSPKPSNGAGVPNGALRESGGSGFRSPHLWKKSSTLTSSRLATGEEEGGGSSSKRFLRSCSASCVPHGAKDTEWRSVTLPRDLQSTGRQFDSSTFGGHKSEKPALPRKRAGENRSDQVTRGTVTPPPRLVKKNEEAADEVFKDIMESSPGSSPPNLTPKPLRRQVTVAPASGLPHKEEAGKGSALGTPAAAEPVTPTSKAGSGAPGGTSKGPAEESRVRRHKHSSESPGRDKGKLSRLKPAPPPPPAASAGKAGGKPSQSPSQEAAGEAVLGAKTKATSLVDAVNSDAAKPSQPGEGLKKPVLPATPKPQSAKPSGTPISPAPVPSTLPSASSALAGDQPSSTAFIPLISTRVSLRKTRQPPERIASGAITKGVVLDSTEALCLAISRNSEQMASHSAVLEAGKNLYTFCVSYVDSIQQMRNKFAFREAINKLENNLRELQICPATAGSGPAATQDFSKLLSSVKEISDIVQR

IC50 [µM] | SMILES
1.5 | O=[N+]([O-])c1ccc(S(=O)(=O)Nc2ccc(O)c(Sc3ncn[nH]3)c2)cc1

These molecules were tested on Thoracic aorta (assay: Antiangiogenic activity in Sprague-Dawley rat thoracic aorta rings assessed as reduction of microvessel outgrowth treated every other day for 6 days by Matrigel assay). Settings: not given.
Type: functional, tissue-based
Outline: (§1)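 Aortas were taken from male Sprague Dawley rats aged 8–10 weeks and cleaned of fibroadipose tissue. 1-mm rings were embedded between two 100 μL Matrigel layers and set 30 min at 37 °C, 5% CO2. Compound, pazopanib or 0.5% DMSO vehicle was added every other day for 6 days. Outgrowth was photographed on day 7 at ×200. Three independent experiments.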

SMILES | Activity
O=[N+]([O-])c1ccc(S(=O)(=O)Nc2ccc(O)c(Sc3ncn[nH]3)c2)cc1 | Dose-dependent effect

These molecules were tested on Thoracic aorta (assay: Antiangiogenic activity in Sprague-Dawley rat thoracic aorta rings assessed as reduction of microvessel outgrowth at 10 uM treated every other day for 6 days by Matrigel assay). Settings: not given.
Type: functional, tissue-based
Outline: as §1

SMILES | inhibition
O=C(Nc1ccc(O)c(Sc2ncnc3nc[nH]c23)c1)c1ccc([N+](=O)[O-])cc1 | inactive
O=S(=O)(Nc1ccc(O)c(Sc2ncn[nH]2)c1)c1ccc(Cl)cc1 | inactive

The molecules below were run against T1, RAC-alpha serine/threonine-protein kinase (Homo sapiens, UniProt P31749) (assay: Inhibition of AKT (unknown origin) at 10 uM after 30 mins by fluorescence assay relative to control). Settings: not given.
T1 sequence (P31749 whole entry): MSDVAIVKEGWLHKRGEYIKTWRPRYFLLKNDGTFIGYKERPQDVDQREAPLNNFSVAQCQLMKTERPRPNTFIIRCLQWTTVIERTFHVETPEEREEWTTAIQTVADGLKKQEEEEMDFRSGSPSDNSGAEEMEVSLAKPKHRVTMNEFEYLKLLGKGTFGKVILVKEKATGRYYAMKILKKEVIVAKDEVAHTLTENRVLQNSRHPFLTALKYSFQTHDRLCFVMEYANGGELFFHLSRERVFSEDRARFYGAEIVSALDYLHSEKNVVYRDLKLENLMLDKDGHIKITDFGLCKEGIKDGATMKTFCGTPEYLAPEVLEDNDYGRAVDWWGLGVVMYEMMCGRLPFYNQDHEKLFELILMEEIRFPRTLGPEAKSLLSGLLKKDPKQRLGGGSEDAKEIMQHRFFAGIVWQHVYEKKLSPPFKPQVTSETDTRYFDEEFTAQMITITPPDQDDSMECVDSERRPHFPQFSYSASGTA
Outline: (§2)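 Enzyme plus compound (10 μM screen) or water in Hepes/Tris pH 7.4, EGTA/Tris, MgCl2, DTT and 0.008% Tween 20. Substrate and ATP started the reaction, 30 min at room temperature. EDTA stop, then europium-labelled anti-phospho-PT66 antibody for 60 min and TR-FRET read. Basal wells had no enzyme. Percent inhibition of control activity; staurosporine reference; duplicate.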

inhibition | SMILES
14.2% | Cc1nnc(Sc2cc(NS(=O)(=O)c3ccc([N+](=O)[O-])cc3)ccc2O)s1
100% | O=[N+]([O-])c1ccc(S(=O)(=O)Nc2ccc(O)c(Sc3ncn[nH]3)c2)cc1
inactive | O=S(=O)(Nc1ccc(O)c(Sc2ncn[nH]2)c1)c1ccc2ccccc2c1
50.7% | O=C(Nc1ccc(O)c(Sc2ncn[nH]2)c1)c1ccc([N+](=O)[O-])cc1
56.4% | O=S(=O)(Nc1ccc(O)c(Sc2ncn[nH]2)c1)c1ccc(Cl)cc1
14.9% | O=[N+]([O-])c1ccc(S(=O)(=O)Nc2ccc(O)c(Sc3nncs3)c2)cc1
37.5% | O=[N+]([O-])c1ccc(S(=O)(=O)Nc2ccc(O)c(Sc3ncnc4nc[nH]c34)c2)cc1
48.4% | O=S(=O)(Nc1ccc(O)c(Sc2ncn[nH]2)c1)c1c(Cl)cccc1Cl
11.5% | Cn1nnnc1Sc1cc(NS(=O)(=O)c2ccc([N+](=O)[O-])cc2)ccc1O

Continued, molecule first:

SMILES | inhibition
O=C(Nc1ccc(O)c(Sc2ncnc3nc[nH]c23)c1)c1ccc([N+](=O)[O-])cc1 | 64.6%
Cc1nnc(Sc2cc(NC(=O)c3ccc([N+](=O)[O-])cc3)ccc2O)s1 | 12.3%
Cc1ccc(S(=O)(=O)Nc2ccc(O)c(Sc3nc[nH]n3)c2)cc1 | 29.8%
COc1ccc(S(=O)(=O)Nc2ccc(O)c(Sc3nc[nH]n3)c2)cc1 | 12.1%
Cc1cc(C)c(S(=O)(=O)Nc2ccc(O)c(Sc3nc[nH]n3)c2)c(C)c1 | 19.7%
O=S(=O)(Nc1ccc(O)c(Sc2ncn[nH]2)c1)c1cccc2ccccc12 | 20.4%
CS(=O)(=O)Nc1ccc(O)c(Sc2ncn[nH]2)c1 | 14.3%
CN[C@@H]1C[C@H]2O[C@@](C)([C@@H]1OC)n1c3ccccc3c3c4c(c5c6ccccc6n2c5c31)C(=O)NC4 | 96.5%
CC(C)c1cc(C(C)C)c(S(=O)(=O)Nc2ccc(O)c(Sc3ncn[nH]3)c2)c(C(C)C)c1 | 14.5%
Cn1nnnc1Sc1cc(NC(=O)c2ccc([N+](=O)[O-])cc2)ccc1O | 10.1%
O=C(Nc1ccc(O)c(Sc2nncs2)c1)c1ccc([N+](=O)[O-])cc1 | inactive

These molecules were tested on HUVEC (assay: Antiangiogenic activity in HUVEC assessed as inhibition of tube formation at 10 uM after 6 hrs by Matrigel assay). Settings: Homo sapiens.
Type: functional, cell-based
Outline: (§3)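 HUVECs seeded at 40,000 cells/well on Matrigel (gelled 30 min, 37 °C, 5% CO2) in M199 with 5% FBS plus compound or 0.5% DMSO vehicle; pazopanib positive control; 6 h at 37 °C, 5% CO2. Tube networks were scored by phase-contrast microscopy and photographed at ×100. Three independent experiments.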

SMILES | inhibition
O=C(Nc1ccc(O)c(Sc2ncnc3nc[nH]c23)c1)c1ccc([N+](=O)[O-])cc1 | inactive
O=S(=O)(Nc1ccc(O)c(Sc2ncn[nH]2)c1)c1ccc(Cl)cc1 | inactive

These molecules were tested against Vascular endothelial growth factor receptor 2 (Homo sapiens) (UniProt P35968) (assay: Inhibition of VEGFR2 (unknown origin) phosphorylation at 5 ug/mL by cell-based Western blotting analysis). Settings: not given.
Chain of Vascular endothelial growth factor receptor 2 (Homo sapiens) (P35968 whole entry): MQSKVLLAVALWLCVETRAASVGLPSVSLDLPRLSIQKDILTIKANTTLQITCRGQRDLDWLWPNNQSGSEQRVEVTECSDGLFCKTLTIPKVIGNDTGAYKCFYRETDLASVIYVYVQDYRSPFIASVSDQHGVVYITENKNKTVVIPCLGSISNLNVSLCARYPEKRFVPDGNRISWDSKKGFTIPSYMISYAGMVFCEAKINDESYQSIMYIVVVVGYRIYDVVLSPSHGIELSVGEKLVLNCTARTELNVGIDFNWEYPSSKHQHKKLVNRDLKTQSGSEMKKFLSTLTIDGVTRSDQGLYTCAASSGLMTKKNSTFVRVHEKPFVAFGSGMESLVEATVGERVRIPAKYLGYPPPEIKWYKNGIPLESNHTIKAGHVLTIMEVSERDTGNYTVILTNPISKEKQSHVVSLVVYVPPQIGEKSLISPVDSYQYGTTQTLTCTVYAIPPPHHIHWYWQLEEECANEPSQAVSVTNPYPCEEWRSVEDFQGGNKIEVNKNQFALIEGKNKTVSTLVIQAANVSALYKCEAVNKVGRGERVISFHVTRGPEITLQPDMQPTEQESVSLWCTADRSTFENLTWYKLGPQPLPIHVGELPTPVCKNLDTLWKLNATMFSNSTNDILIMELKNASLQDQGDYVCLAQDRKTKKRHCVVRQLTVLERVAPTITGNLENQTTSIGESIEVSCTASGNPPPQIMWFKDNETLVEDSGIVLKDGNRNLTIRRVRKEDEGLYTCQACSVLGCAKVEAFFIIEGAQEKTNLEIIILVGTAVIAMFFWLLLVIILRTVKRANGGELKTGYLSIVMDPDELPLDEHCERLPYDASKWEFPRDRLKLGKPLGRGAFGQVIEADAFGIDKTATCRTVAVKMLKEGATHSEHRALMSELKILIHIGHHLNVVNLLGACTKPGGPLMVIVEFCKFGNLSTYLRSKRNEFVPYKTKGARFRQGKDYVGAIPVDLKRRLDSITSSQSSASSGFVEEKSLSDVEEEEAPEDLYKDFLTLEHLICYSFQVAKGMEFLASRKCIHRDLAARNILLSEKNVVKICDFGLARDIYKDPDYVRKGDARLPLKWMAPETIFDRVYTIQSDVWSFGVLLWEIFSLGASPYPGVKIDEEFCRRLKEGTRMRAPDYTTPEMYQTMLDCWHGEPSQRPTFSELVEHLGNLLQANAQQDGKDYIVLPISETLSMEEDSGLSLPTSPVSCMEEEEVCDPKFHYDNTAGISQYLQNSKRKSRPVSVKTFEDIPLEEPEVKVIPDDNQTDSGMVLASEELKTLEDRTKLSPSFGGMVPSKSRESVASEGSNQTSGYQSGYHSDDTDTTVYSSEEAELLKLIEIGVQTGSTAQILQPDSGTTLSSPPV

inhibition | SMILES
Active | O=[N+]([O-])c1ccc(S(=O)(=O)Nc2ccc(O)c(Sc3ncn[nH]3)c2)cc1
inactive | O=S(=O)(Nc1ccc(O)c(Sc2ncn[nH]2)c1)c1ccc(Cl)cc1

The next lines start with the molecule.

SMILES | inhibition
O=C(Nc1ccc(O)c(Sc2ncnc3nc[nH]c23)c1)c1ccc([N+](=O)[O-])cc1 | Active
Cc1ccc(Nc2nccc(N(C)c3ccc4c(C)n(C)nc4c3)n2)cc1S(N)(=O)=O | Active

The molecules below were run against Vascular endothelial growth factor receptor 2 (Homo sapiens) (UniProt P35968) (assay: Inhibition of VEGFR2 (unknown origin) phosphorylation at 1 ug/mL by cell-based Western blotting analysis). Settings: not given.

inhibition | SMILES
Active | O=[N+]([O-])c1ccc(S(=O)(=O)Nc2ccc(O)c(Sc3ncn[nH]3)c2)cc1
Active | Cc1ccc(Nc2nccc(N(C)c3ccc4c(C)n(C)nc4c3)n2)cc1S(N)(=O)=O
inactive | O=S(=O)(Nc1ccc(O)c(Sc2ncn[nH]2)c1)c1ccc(Cl)cc1

The molecules below were run against ALK tyrosine kinase receptor (Homo sapiens) (UniProt Q9UM73) (assay: Inhibition of ALK (unknown origin) at 10 uM after 30 mins by fluorescence assay relative to control). Settings: not given.
Chain of ALK tyrosine kinase receptor (Homo sapiens) (Q9UM73 19-1620 limits assumed): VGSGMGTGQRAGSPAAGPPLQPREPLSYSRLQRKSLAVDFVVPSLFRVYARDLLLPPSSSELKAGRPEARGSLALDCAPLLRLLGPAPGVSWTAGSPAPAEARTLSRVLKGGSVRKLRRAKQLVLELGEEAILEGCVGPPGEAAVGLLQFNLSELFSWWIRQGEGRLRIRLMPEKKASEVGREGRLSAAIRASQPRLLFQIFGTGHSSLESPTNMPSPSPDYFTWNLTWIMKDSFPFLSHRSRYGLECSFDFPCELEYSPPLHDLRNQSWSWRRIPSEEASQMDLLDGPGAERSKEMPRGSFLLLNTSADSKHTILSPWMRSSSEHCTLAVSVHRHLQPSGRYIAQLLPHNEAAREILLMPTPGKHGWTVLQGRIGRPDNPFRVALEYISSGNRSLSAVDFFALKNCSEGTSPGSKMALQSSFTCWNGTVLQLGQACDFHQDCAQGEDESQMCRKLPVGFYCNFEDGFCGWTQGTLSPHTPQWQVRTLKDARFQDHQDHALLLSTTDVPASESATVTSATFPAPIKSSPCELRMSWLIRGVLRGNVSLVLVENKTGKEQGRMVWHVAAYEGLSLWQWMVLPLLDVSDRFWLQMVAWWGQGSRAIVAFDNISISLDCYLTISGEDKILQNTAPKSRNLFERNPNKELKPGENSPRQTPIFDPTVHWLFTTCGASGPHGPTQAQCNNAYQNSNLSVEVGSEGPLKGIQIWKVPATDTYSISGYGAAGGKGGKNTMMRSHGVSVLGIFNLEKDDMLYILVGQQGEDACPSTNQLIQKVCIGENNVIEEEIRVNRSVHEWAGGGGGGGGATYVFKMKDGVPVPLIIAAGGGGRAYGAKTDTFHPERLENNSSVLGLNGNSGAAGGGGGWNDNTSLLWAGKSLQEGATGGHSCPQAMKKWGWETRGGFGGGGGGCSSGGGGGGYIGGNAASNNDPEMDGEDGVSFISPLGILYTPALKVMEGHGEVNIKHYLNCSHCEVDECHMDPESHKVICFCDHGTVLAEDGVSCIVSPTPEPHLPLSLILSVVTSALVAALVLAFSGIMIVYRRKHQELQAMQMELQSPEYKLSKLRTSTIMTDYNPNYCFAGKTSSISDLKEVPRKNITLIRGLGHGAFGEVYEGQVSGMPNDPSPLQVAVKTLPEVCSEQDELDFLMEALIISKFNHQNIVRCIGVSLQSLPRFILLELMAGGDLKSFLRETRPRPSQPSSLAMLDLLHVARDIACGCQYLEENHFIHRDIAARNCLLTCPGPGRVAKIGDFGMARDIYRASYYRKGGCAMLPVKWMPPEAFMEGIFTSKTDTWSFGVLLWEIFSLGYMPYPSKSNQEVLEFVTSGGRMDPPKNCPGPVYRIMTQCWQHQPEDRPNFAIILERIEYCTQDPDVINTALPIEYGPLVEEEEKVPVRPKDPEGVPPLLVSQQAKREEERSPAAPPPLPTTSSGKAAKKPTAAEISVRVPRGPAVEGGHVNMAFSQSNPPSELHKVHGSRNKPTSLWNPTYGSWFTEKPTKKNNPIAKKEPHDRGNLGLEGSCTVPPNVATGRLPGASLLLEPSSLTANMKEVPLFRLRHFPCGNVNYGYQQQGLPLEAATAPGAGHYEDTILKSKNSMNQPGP
Outline: as §2

inhibition | SMILES
21.8% | Cc1nnc(Sc2cc(NS(=O)(=O)c3ccc([N+](=O)[O-])cc3)ccc2O)s1
49.4% | O=[N+]([O-])c1ccc(S(=O)(=O)Nc2ccc(O)c(Sc3ncn[nH]3)c2)cc1
inactive | O=S(=O)(Nc1ccc(O)c(Sc2ncn[nH]2)c1)c1ccc2ccccc2c1
inactive | O=C(Nc1ccc(O)c(Sc2ncn[nH]2)c1)c1ccc([N+](=O)[O-])cc1
inactive | O=S(=O)(Nc1ccc(O)c(Sc2ncn[nH]2)c1)c1ccc(Cl)cc1
11.4% | O=[N+]([O-])c1ccc(S(=O)(=O)Nc2ccc(O)c(Sc3nncs3)c2)cc1
inactive | O=[N+]([O-])c1ccc(S(=O)(=O)Nc2ccc(O)c(Sc3ncnc4nc[nH]c34)c2)cc1
10.3% | O=S(=O)(Nc1ccc(O)c(Sc2ncn[nH]2)c1)c1c(Cl)cccc1Cl
inactive | Cn1nnnc1Sc1cc(NS(=O)(=O)c2ccc([N+](=O)[O-])cc2)ccc1O

Further lines, the molecule ahead of its results:

SMILES | inhibition
O=C(Nc1ccc(O)c(Sc2ncnc3nc[nH]c23)c1)c1ccc([N+](=O)[O-])cc1 | 21.9%
Cc1nnc(Sc2cc(NC(=O)c3ccc([N+](=O)[O-])cc3)ccc2O)s1 | 14%
Cc1ccc(S(=O)(=O)Nc2ccc(O)c(Sc3nc[nH]n3)c2)cc1 | 15.3%
COc1ccc(S(=O)(=O)Nc2ccc(O)c(Sc3nc[nH]n3)c2)cc1 | 29.5%
Cc1cc(C)c(S(=O)(=O)Nc2ccc(O)c(Sc3nc[nH]n3)c2)c(C)c1 | 18%
O=S(=O)(Nc1ccc(O)c(Sc2ncn[nH]2)c1)c1cccc2ccccc12 | 10%
CS(=O)(=O)Nc1ccc(O)c(Sc2ncn[nH]2)c1 | 15.9%
CC(C)c1cc(C(C)C)c(S(=O)(=O)Nc2ccc(O)c(Sc3ncn[nH]3)c2)c(C(C)C)c1 | 17.1%
Cn1nnnc1Sc1cc(NC(=O)c2ccc([N+](=O)[O-])cc2)ccc1O | inactive
O=C(Nc1ccc(O)c(Sc2nncs2)c1)c1ccc([N+](=O)[O-])cc1 | inactive

The molecules below were run on HUVEC (assay: Antiangiogenic activity in HUVEC assessed as inhibition of tube formation after 6 hrs by Matrigel assay). Settings: Homo sapiens.
Type: functional, cell-based
Outline: as §3

SMILES | inhibition
O=[N+]([O-])c1ccc(S(=O)(=O)Nc2ccc(O)c(Sc3ncn[nH]3)c2)cc1 | Dose-dependent effect

Each molecule was assayed on HUVEC (assay: Antiangiogenic activity in HUVEC assessed as inhibition of tube formation at 0.1 uM after 6 hrs by Matrigel assay). Settings: Homo sapiens.
Type: functional, cell-based
Outline: as §3

SMILES | inhibition
Cc1ccc(Nc2nccc(N(C)c3ccc4c(C)n(C)nc4c3)n2)cc1S(N)(=O)=O | Active

These molecules were tested against T1, RAC-alpha serine/threonine-protein kinase (assay: Inhibition of AKT (unknown origin) after 30 mins by fluorescence assay). Settings: not given.

IC50 [µM] | SMILES
1.26 | O=[N+]([O-])c1ccc(S(=O)(=O)Nc2ccc(O)c(Sc3ncn[nH]3)c2)cc1

What follows are molecules tested on Thoracic aorta (assay: Antiangiogenic activity in Sprague-Dawley rat thoracic aorta rings assessed as reduction of microvessel outgrowth at 1 uM treated every other day for 6 days by Matrigel assay). Settings: not given.
Type: functional, tissue-based
Outline: as §1

SMILES | inhibition
O=[N+]([O-])c1ccc(S(=O)(=O)Nc2ccc(O)c(Sc3ncn[nH]3)c2)cc1 | Active

The molecules below were run on Thoracic aorta (assay: Antiangiogenic activity in Sprague-Dawley rat thoracic aorta rings assessed as reduction of microvessel outgrowth at 0.1 uM treated every other day for 6 days by Matrigel assay). Settings: not given.
Type: functional, tissue-based
Outline: as §1

SMILES | inhibition
Cc1ccc(Nc2nccc(N(C)c3ccc4c(C)n(C)nc4c3)n2)cc1S(N)(=O)=O | Active
